# Screens as filed in PubChem BioAssay.
# MMP13 inh = inhibitors of human MMP13; P45452; 65,000 compounds, 0.07% hits; AID 570; MMP-13 fTHP FRET cleavage, Mca fluorescence; inhibition, % at 4 µM;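 active means inhibition above the mean of compound-free control plate wells plus 3 SD, cut at about 14% in these data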;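 further: 0% = DMSO wells and 100% = wells with reference MMP-13 inhibitor after basal subtraction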
# Candida biofilm = kills Candida albicans biofilms | C. albicans biofilm + clotrimazole, Alamar Blue | inhibition, % at 6 µM | 85,000 compounds, 0.14% hits | AID 834;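 active means inhibition above 20%; inactive means inhibition below 20%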;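 further: preformed 24 hr biofilms exposed to compound for 48 hr; 0% = biofilm without compound and 100% = blank killed by clotrimazole plus chlorhexidine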
# D1 allo mod = allosteric modulators of human D1 dopamine receptor; P21728; HEK293 D1, CRE-luciferase, dopamine EC30 potentiation; actives deviate in either direction; B-score at 10 µM; 58,000 compounds, 5.9% hits; AID 641;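 active means luminescence count or its row- and column-corrected plate score outside the 99.7% band of the plate's sample wells, on either side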
# Target sequence (P21728 whole entry, looked up): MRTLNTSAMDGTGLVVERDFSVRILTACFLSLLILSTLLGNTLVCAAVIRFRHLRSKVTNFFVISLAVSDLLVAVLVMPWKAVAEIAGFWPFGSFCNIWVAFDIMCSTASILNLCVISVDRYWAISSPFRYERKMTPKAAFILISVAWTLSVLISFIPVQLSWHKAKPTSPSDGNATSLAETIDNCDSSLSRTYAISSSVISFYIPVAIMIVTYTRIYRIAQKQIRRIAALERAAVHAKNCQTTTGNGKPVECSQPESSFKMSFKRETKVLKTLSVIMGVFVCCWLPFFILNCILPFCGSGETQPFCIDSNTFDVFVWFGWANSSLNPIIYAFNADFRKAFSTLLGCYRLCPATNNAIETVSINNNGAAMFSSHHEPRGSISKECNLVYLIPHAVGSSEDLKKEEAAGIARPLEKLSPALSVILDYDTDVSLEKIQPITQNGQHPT
# AP ELISA ortho = alternative pathway complement inhibition, orthogonal assay | Human serum alternative complement pathway, LPS-coated ELISA, C3 deposition; tested in compound mixtures | inhibition, % at 5 µM | 62,000 compounds, 0.08% hits | AID 1235;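 active means inhibition above 30% in each of the two pooled mixtures holding the compound, so the lower value exceeds 30%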;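 further: 0% = serum in Mg-EGTA without compound and 100% = EDTA serum blank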
#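 Assay system: human serum alternative complement pathway, C3 deposition on LPS-coated wells; Dosing: 5 µM per compound in ten-compound mixtures; Detection: Anti-C3 ELISA, OD 450 nm; Buffer or medium: Mg2+-EGTA GVB++ buffer containing human serum at 1:15 dilution; Timing: 1 h at 37 °C; Replication: two different pools per compound.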
# DAT uptake mod = human DAT dopamine uptake with cocaine, either direction | Q01959 | LLC-PK1 hDAT cells, [14C]-dopamine uptake with cocaine IC80; actives deviate in either direction | B-score at 10 µM | AID 449768 | 110,000 compounds, 1.3% hits;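 active means Z score or B-score, a plate-position-corrected score, falls beyond the plate's 99.7% confidence bounds, in either direction; inactive means both scores lie inside the 99.7% bounds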;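 further: scored against the spread of the other compound wells on the same plate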
# D1 mod confirm = D1 receptor (human) allosteric modulation, confirmed | shares compounds with D1 allo mod | HEK293 D1 CRE-luciferase, dopamine EC30 potentiation; hits give high values | luminescence at 10 µM | 2,200 compounds, 88% hits;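 active means luminescence in either of two replicates above the same-plate mean plus 3 SD of the low-dose dopamine control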
# D1 ag no DA = D1 (human) signaling in absence of dopamine; luminescence at 10 µM; AID 646; shares compounds with D1 allo mod; 1,900 compounds, 0.8% hits; HEK293 D1 CRE-luciferase, luminescence, no dopamine; hits give high values; in the data active means luminescence above about 3900
# Isoprot counter = isoproterenol response counter-screen activity for D1 modulators; shares compounds with D1 allo mod; 2,200 compounds, 63% hits; luminescence at 10 µM; HEK293 D1 CRE-luciferase, isoproterenol EC30 counter-screen; hits give high values;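 active means luminescence in either replicate above plate mean of wells with a partly effective reference agonist dose plus 3 SD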;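 further: isoproterenol raises cAMP through native beta-adrenoceptor Gs so signal bypasses D1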
# An asterisk follows results filed as active; i = inactive; / = no result shown. This excerpt belongs to a sample that is enriched for hits.
SMILES,MMP13 inh,Candida biofilm,D1 allo mod,AP ELISA ortho,DAT uptake mod,D1 mod confirm,D1 ag no DA,Isoprot counter
C=C(C)CN1CCN(c2c(CCC#N)c(C)c(C#N)c3nc4ccccc4n23)CC1,0.1,9.1,5.38*,/,-0.485,11364*,1768,3016*
O=C(NNC(=O)C(c1ccccc1)c1ccccc1)c1cccs1,/,/,/,/,-0.127,/,/,/
C[C@@H]1NC(=O)c2cc([N+](=O)[O-])cc(I)c2NCCCC[C@@H](C(N)=O)NC(=O)[C@H](CCC(=O)O)NC1=O,/,/,/,/,-0.415,/,/,/
COc1ccc(S(=O)(=O)N(C)c2ccc(C(=O)N3CCOCC3)cc2)cc1OC,1.6,-2.2,14.7*,-4.1,-0.0616,16652*,1416,3096
CCC(C)Sc1nc2c(c(=O)n1C)SC(C)C2 (stereo unspecified),-0.3,4.2,3.95*,23.7,0.596,8748*,1640,2616
CC(=O)NC1(c2ccccc2)CCN(c2nc(C)cc(C)n2)CC1,-13.8,2.1,3.45*,3.4,-1.55,7128,1700,2652
Nc1nc(SCC(=O)C23CC4CC(CC(C4)C2)C3)n[nH]1,2.5,5.2,5.33*,0.2,-0.0883,8548*,/,2456
C/C=C\C=C\C(=O)N1CC2(CC(c3cccc(NC(=O)CC)c3)=NO2)C[C@H]1C(N)=O (stereo partly specified),/,/,/,/,-0.173,/,/,/
N#Cc1c(-c2ccco2)cc(-c2ccc(F)cc2)nc1N,-189.9,3.8,9.94*,7.2,0.472,16300*,2000,4008*
CCC(C)Sc1nc2c([nH]c3ccccc32)c(=O)n1C (stereo unspecified),1.6,5.7,5.51*,14.3,-0.534,14100*,1792,2800
Cc1noc(NS(=O)(=O)c2ccc(N/C=C/C(=O)c3ccc4c(c3)OCO4)cc2)c1C,-0.3,/,8.47*,23.3,-0.841,13260*,1840,3108*
COc1ccc(Nc2nc3ccccc3nc2C)cc1,-1.3,6.9,3.12*,19.2,2.05,8152*,/,2612
Cc1ccccc1NCCNc1ccccc1C,/,5.6,/,/,0.479,/,/,/
COc1ccc(OC)c(C2C=C(c3ccc(C)c(C)c3)Nc3nnnn32)c1 (stereo unspecified),-13.2,9.2,3.86*,11.6,2.18,6516*,1816,2604
COC(=O)c1cc(OC)c(OC)cc1NC(=S)N1CCN(c2ccccc2)CC1,/,/,/,/,1.12,/,/,/
CCc1nc(N)nc2c1C(=O)CC(C)(C)C2,-9.8,-2.4,8.26*,-7.3,-1.54,20244*,1712,4008*
Cc1ccc(N2CCN(C(=O)c3ccccc3NC(=O)/C=C\C(=O)O)CC2)cc1,/,/,/,/,-0.336,/,/,/
Cc1cc(-n2nc(C)cc2C)nc(N)n1,-1.9,11.3,5.59*,16.7,-0.083,10308*,/,2752*
COC(=O)c1ccc(-n2nnnc2SCC(=O)Nc2cc(OC)ccc2OC)cc1,4.3,3.3,1.09,22.6,0.422,/,/,/
Cc1c(CN(C)C(=O)c2sc3cc(Cl)ccc3c2Cl)cnn1C,/,8.7,/,/,1.81,/,/,/
C/C=C/C(=O)Nc1cccc(C2=NOC3(C2)C[C@@H](C(N)=O)N(C(=O)C(c2ccccc2)c2ccccc2)C3)c1 (stereo partly specified),/,/,/,/,0.829,/,/,/
COCCCn1c(=NC(=O)c2ccncc2)c(C#N)cc2c(=O)n3cccc(C)c3nc21,i,/,0.738,18.6,0.59,/,/,/
CCc1nc(NCC2CCCO2)c2oc3ccccc3c2n1 (stereo unspecified),-3.4,11.2,6.05*,-5.3,0.471,12724*,/,3456*
CCSc1oc(-c2ccco2)nc1S(=O)(=O)c1ccccc1,1.4,10.3,2.97*,-10.1,0.285,24204*,1844,3872*
CCOc1ccc(CCNS(=O)(=O)c2cnc[nH]2)cc1OCC,-1.0,2.7,25*,3.5,-0.582,24048*,/,3928*
SMILES,MMP13 inh,Candida biofilm,D1 allo mod,AP ELISA ortho,DAT uptake mod,D1 mod confirm,D1 ag no DA,Isoprot counter
CCn1c(N2CCC(Cc3ccccc3)CC2)nc2c1c(=O)[nH]c(=O)n2C,-2.1,9.4,0.0772,19.4,-0.0198,/,/,/
COc1ccccc1-c1c(C(F)(F)F)oc2cc(OC(=O)c3cccc([N+](=O)[O-])c3C)ccc2c1=O,/,/,/,/,0.284,/,/,/
CC(C)Cn1nc(NS(=O)(=O)c2ccccc2)c2cc3ccccc3nc21,2.6,1.8,1.1,-6.1,0.0698,/,/,/
COc1ccccc1NS(=O)(=O)c1ccc(NC(=O)c2nc3nc(C)cc(C(F)F)n3n2)cc1,/,3.4,/,/,0.616,/,/,/
CCSC(C)CC1C/C(=N/O)c2c(CC)noc2C1 (stereo unspecified),2.6,3.6,5.31*,-5.5,-0.542,8312*,1736,2608
COc1ccc(CNC(=O)c2cc(-c3ccc(OC)c(OC)c3)on2)cc1,-2.9,7.6,1.36,0.8,-0.431,/,/,/
CCN1CCN(CCNC(=O)c2ccc(CS(=O)(=O)c3ccccc3C)o2)CC1,-0.6,8.2,0.376,11.9,-0.242,/,/,/
CCOC(=O)c1[nH]c2ccc(OC)cc2c1NC(=O)c1nonc1C,6.0,6.5,8.71*,2.3,-0.0383,12456*,/,3508*
Cc1cc(-n2nc(C)cc2C)nc(NS(=O)(=O)c2ccccc2)n1,-0.7,8.9,3.79*,4.4,1.03,10456*,1500,2508
CC(C)Cn1cnc2c(=O)oc3ccccc3c21,/,4.0,/,/,-1.24,/,/,/
COc1ccc(NC2c3ncccc3C(=O)N2Cc2ccccc2)c(OC)c1 (stereo unspecified),5.6,0.6,19*,10.3,0.342,14524*,1572,4532*
COc1ccc2c(c1)c1ncn(Cc3ccco3)c(=O)c1n2C,-207.6,4.9,7.54*,30.5,0.0443,12892*,1532,3304*
COc1cccc(N2C(=O)C3ON(c4ccccc4)C(c4cccs4)C3C2=O)c1 (stereo unspecified),-8.1,6.0,14.6*,24.0,1.95,6168*,1676,3028
COC(=O)CSC1=C(C#N)C(c2cccc(F)c2)CC(=O)N1 (stereo unspecified),-2.0,-3.6,0.164,4.3,-0.322,/,/,/
CN1CCN(CCNC(=O)c2cc3c(=O)n(C)c4ccccc4c3n2C)CC1,-14.8,-2.9,4.62*,11.8,0.445,5788,/,2120
Cc1ccc(S(=O)(=O)NCCC(=O)NCc2ccc3c(c2)OCO3)cc1C,-0.6,10.5,1.29,17.1,0.194,/,/,/
CCC(C)n1cnc2c(c1=O)c1nc3ccccc3nc1n2-c1ccc2c(c1)OCCO2 (stereo unspecified),-1.7,0.8,0.00976,14.2,/,/,/,/
COc1ccc(-c2cc(C(=O)N(C)Cc3ccccc3)no2)cc1OC,-7.8,/,17*,10.4,2.09,18128*,/,6364*
Cc1ccc(NC2c3ncccc3C(=O)N2Cc2ccc(F)cc2)cc1 (stereo unspecified),0.6,0.0,7.46*,17.6,0.255,10592*,/,3100*
CCN(CC)C(=O)N1CCc2ccccc2C1CN1C(=O)c2ccccc2C1=O (stereo unspecified),/,3.0,/,/,0.024,/,/,/
